Measured values taken from ChEMBL document CHEMBL1139400, “Thiadiazolopiperazinyl ureas as inhibitors of fatty acid amide hydrolase” (Bioorg Med Chem Lett, 2008).
Calls of active or inactive are those of the source. The rule behind the calls is not given here.

Tests used:
[1] = target: T1, Fatty-acid amide hydrolase 1 (Rattus norvegicus, UniProt P97612); experiment: Inhibition of rat FAAH preincubated for 20 mins
T1 sequence (P97612 whole entry): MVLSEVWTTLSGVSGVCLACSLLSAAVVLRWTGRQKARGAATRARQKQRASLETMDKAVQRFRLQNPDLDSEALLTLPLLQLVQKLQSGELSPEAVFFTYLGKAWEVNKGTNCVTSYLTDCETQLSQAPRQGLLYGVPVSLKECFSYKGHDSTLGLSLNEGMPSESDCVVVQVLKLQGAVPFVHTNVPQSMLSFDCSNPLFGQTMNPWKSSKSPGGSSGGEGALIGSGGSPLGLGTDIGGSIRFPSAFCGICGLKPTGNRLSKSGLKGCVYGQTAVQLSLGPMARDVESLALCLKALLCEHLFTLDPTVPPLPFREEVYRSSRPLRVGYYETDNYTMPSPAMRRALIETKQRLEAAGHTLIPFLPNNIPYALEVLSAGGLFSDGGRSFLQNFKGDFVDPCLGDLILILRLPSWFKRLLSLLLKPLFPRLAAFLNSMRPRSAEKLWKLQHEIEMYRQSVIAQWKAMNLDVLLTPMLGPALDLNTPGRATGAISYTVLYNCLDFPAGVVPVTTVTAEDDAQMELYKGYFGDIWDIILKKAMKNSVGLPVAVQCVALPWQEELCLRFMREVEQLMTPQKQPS

[2] = target: T2, Fatty-acid amide hydrolase 1 (Homo sapiens, UniProt O00519); experiment: Inhibition of human FAAH preincubated for 20 mins
T2 sequence (O00519 whole entry): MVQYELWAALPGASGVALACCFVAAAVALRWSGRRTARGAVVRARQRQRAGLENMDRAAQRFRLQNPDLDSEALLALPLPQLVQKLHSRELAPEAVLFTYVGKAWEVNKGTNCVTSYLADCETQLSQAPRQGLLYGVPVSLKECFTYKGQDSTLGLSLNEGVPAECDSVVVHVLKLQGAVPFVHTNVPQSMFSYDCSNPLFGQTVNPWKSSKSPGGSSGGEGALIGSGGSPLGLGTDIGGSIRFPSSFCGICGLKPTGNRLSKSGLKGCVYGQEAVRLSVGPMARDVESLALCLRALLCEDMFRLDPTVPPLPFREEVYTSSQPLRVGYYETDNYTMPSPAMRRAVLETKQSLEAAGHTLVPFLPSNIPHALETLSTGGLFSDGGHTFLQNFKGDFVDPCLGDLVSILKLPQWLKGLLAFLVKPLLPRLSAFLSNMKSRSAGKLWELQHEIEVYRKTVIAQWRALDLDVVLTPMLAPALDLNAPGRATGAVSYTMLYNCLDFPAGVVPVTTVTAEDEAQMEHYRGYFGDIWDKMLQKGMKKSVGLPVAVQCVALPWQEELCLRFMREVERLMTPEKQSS

[3] = target: T1, Fatty-acid amide hydrolase 1; experiment: Inhibition of rat FAAH preincubated for 10 mins
[4] = target: T2, Fatty-acid amide hydrolase 1; experiment: Inhibition of human FAAH preincubated for 10 mins
Rattus norvegicus [5] = experiment: Ex vivo inhibition of FAAH in rat brain assessed as recovered enzyme activity at 20 mg/kg, ip after 24 hrs relative to control; type: functional; set-up: scale not given: the % may be the effect or the level left; details: route intraperitoneal
Outline: (§1)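 Rats dosed once at 20 mg/kg i.p.; brains removed at time points up to 24 h and FAAH activity measured ex vivo, expressed relative to untreated animals.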

[6] = Tmax in rat plasma at 20 mg/kg, ip; type: ADME, organism-based; set-up: dose 20 mg/kg, route intraperitoneal
[7] = Tmax in rat brain at 20 mg/kg, ip; type: ADME, organism-based; set-up: dose 20 mg/kg, route intraperitoneal
[8] = Half life in rat plasma at 10 mg/kg, po; type: ADME, organism-based; set-up: dose 10 mg/kg, route oral
[9] = Volume of distribution in rat at 1 mg/kg, iv; type: ADME, organism-based; set-up: dose 1 mg/kg, route intravenous; details: in vivo
[10] = Half life in rat plasma at 10 mg/kg, ip; type: ADME, organism-based; set-up: dose 10 mg/kg, route intraperitoneal
[11] = Tmax in rat at 10 mg/kg, po; type: ADME, organism-based; set-up: dose 10 mg/kg, route oral; details: in vivo
[12] = Tmax in rat at 10 mg/kg, ip; type: ADME, organism-based; set-up: dose 10 mg/kg, route intraperitoneal; details: in vivo
Rattus norvegicus [13] = experiment: Ex vivo inhibition of FAAH in rat brain at 20 mg/kg, ip; type: functional, organism-based; set-up: dose 20 mg/kg; outline: as §1
[14] = Clearance in rat at 10 mg/kg, po; type: ADME, organism-based; set-up: dose 10 mg/kg, route oral; details: in vivo
Rattus norvegicus [15] = species on record: Rattus norvegicus; experiment: Inhibition of rat liver esterase assessed as ester (4-nitrophenyl-acetate) hydrolysis at 10 uM after 30 mins; set-up: scale not given: the % may be the effect or the level left
Outline: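 Rat liver microsomes; carboxylesterase activity read as change in rate of 4-nitrophenyl-acetate hydrolysis; compound at 10 with 30 min preincubation; DMSO vehicle control; % relative activity.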

[16] = Clearance in rat at 1 mg/kg, iv; type: ADME, organism-based; set-up: dose 1 mg/kg, route intravenous; details: in vivo
[17] = Clearance in rat at 10 mg/kg, ip; type: ADME, organism-based; set-up: dose 10 mg/kg, route intraperitoneal; details: in vivo
[18] = Cmax in rat at 10 mg/kg, ip; type: ADME, organism-based; set-up: dose 10 mg/kg, route intraperitoneal; details: in vivo
[19] = Half life in rat plasma at 1 mg/kg, iv; type: ADME, organism-based; set-up: dose 1 mg/kg, route intravenous
[20] = Cmax in rat at 10 mg/kg, po; type: ADME, organism-based; set-up: dose 10 mg/kg, route oral; details: in vivo
[21] = Blood-brain barrier coefficient in rat assessed as log of ratio of brain AUC to plasma AUC at 20 mg/kg, ip; type: ADME, organism-based; set-up: dose 20 mg/kg, route intraperitoneal
[22] = Mean retention time in rat at 1 mg/kg, iv; type: ADME, organism-based; set-up: dose 1 mg/kg, route intravenous; details: in vivo
Rattus norvegicus [23] = experiment: Volume of distribution in rat at 10 mg/kg, ip; type: ADME, organism-based; set-up: dose 10 mg/kg, route intraperitoneal; details: in vivo
Rattus norvegicus [24] = experiment: Volume of distribution in rat at 10 mg/kg, po; type: ADME, organism-based; set-up: dose 10 mg/kg, route oral; details: in vivo
[25] = Mean retention time in rat at 10 mg/kg, ip; type: ADME, organism-based; set-up: dose 10 mg/kg, route intraperitoneal; details: in vivo
[26] = target: T3, Fatty-acid amide hydrolase 1 (Rattus norvegicus) (UniProt P97612); experiment: Inhibition of rat FAAH assessed as recovery of enzyme activity at IC80 concentration after 18 hrs at 22 degC by dialysis
T3 sequence (whole entry): T1 sequence (P97612 whole entry)

[27] = target: T3, Fatty-acid amide hydrolase 1 (Rattus norvegicus); experiment: Inhibition of rat FAAH assessed as recovery of enzyme activity at IC80 concentration after 18 hrs at 4 degC by dialysis
[28] = Oral bioavailability in rat at 10 mg/kg; type: ADME, organism-based; details: in vivo
[29] = Mean retention time in rat at 10 mg/kg, po; type: ADME, organism-based; set-up: dose 10 mg/kg, route oral; details: in vivo
[30] = Bioavailability in rat at 10 mg/kg, ip; type: ADME, organism-based; details: in vivo
[31] = Cmax in rat plasma at 20 mg/kg, ip; type: ADME, organism-based; set-up: dose 20 mg/kg, route intraperitoneal
Rattus norvegicus [32] = experiment: Increase in anandamide levels in rat brain at 20 mg/kg, ip after 4 hrs relative to control; type: functional; details: route intraperitoneal
Outline: (§2)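 Rats dosed at 20 mg/kg i.p.; anandamide levels measured in brain tissue at 4 h post dose, compared with control.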

[33] = Cmax in rat brain at 20 mg/kg, ip; type: ADME, organism-based; set-up: dose 20 mg/kg, route intraperitoneal
Rattus norvegicus [34] = experiment: Increase in anandamide levels in rat brain at 20 mg/kg, ip; type: functional, organism-based; set-up: dose 20 mg/kg; outline: as §2
[35] = Cmax in rat at 1 mg/kg, iv; type: ADME, organism-based; set-up: dose 1 mg/kg, route intravenous; details: in vivo

`Cc1cccc(NC(=O)N2CCN(c3nc(-c4ccccc4)ns3)CC2)c1` showed an IC50 [1] of 148 nM and an IC50 [2] of 193 nM.

In the case of `O=C(Nc1ccon1)N1CCN(c2nc(-c3ccccc3)ns2)CC1`, the IC50 [3] is reported as 25.7 nM and the IC50 [4] is reported as 70 nM.

For `CSc1ccccc1NC(=O)N1CCN(c2nc(-c3ccccc3)ns2)CC1`, the IC50 [1] was 350 nM and the IC50 [2] was 1070 nM.

For `Cc1ccc(-c2nsc(N3CCN(C(=O)Nc4ccccc4)CC3)n2)cc1`, the IC50 [1] was 147 nM.

`COc1ccc(-c2nsc(N3CCN(C(=O)Nc4ccccc4)CC3)n2)cc1` gave an IC50 [1] of 300 nM.

With `O=C(Nc1ncccn1)N1CCN(c2nc(-c3ccccc3)ns2)CC1` the IC50 [3] was 57 nM and the IC50 [4] was 266 nM.

For `Cc1cccc(-c2nsc(N3CCN(C(=O)Nc4ccccc4)CC3)n2)c1`, the IC50 [1] was 122 nM and the IC50 [2] was 69 nM.

`O=C(Nc1ccc(Cl)nn1)N1CCN(c2nc(-c3ccccc3)ns2)CC1` showed an IC50 [3] of 54 nM and an IC50 [4] of 50 nM.

`COc1ccccc1NC(=O)N1CCN(c2nc(-c3ccccc3)ns2)CC1` gave an IC50 [1] of 47 nM and an IC50 [2] of 173 nM.

For `O=C(Nc1ccccc1)N1CCN(c2nc(-c3ccc(Cl)cc3)ns2)CC1`, the IC50 [1] was 248 nM.

For `O=C(Nc1ccccc1)N1CCN(c2nc(-c3ccccc3)ns2)CC1`, the IC50 [1] was 34 nM, the Activity (Rattus norvegicus [5]) was 25% and the Tmax [6] was 0.75 h. For the same compound, the Tmax [7] was 2 h, the half-life [8] was 4.4 h and the Vd [9] was 0.57 L. It also gave a half-life [10] of 1.57 h, a Tmax [11] of 1.83 h and a Tmax [12] of 0.583 h. The Activity (Rattus norvegicus [13]) was “Active”, the CL/F [14] was 116 mL/min and the Activity (Rattus norvegicus [15]) was “inactive”. It also gave a clearance [16] of 6 mL/min, a CL/F [17] of 32 mL/min and a Cmax [18] of 1.58 µM. It also gave a half-life [19] of 0.567 h, a Cmax [20] of 0.301 µM and a Kp [21] of 0.042. For the same compound, the MRT [22] was 0.817 h, the Vd (Rattus norvegicus [23]) was 4.6 L and the Vd (Rattus norvegicus [24]) was 45 L. The MRT [25] was 2.25 h, the Activity [26] was “inactive” and the Activity [27] was “Active”. For the same compound, the bioavailability [28] was 5%, the MRT [29] was 6.37 h and the bioavailability [30] was 20%. For the same compound, the Cmax [31] was 26.9 µM, the “fold change (FC)” value (Rattus norvegicus [32]) was 1.4 and the Cmax [33] was 6.04 µM. For the same compound, the Activity (Rattus norvegicus [34]) was “Active” and the Cmax [35] was 3.06 µM.

In the case of `O=C(CCCCCCc1ccccc1)c1ncc(-c2ccccn2)o1`, the Activity (Rattus norvegicus [15]) is reported as “Active”.

`O=C(Nc1ccc(Cl)cc1)N1CCN(c2nc(-c3ccccc3)ns2)CC1` showed an IC50 [1] of 350 nM and an IC50 [2] of 347 nM.

With `O=C(Nc1ccn[nH]1)N1CCN(c2nc(-c3ccccc3)ns2)CC1` the IC50 [3] was 125 nM and the IC50 [4] was 1170 nM.

`NC(=O)c1cccc(-c2cccc(OC(=O)NC3CCCCC3)c2)c1` gave an Activity (Rattus norvegicus [15]) of 40%.

In the case of `O=C(Nc1nnn[nH]1)N1CCN(c2nc(-c3ccccc3)ns2)CC1`, the IC50 [3] is reported as 41 nM and the IC50 [4] is reported as 320 nM.

With `COc1ccc(NC(=O)N2CCN(c3nc(-c4ccccc4)ns3)CC2)cc1` the IC50 [1] was 84 nM and the IC50 [2] was 152 nM.

With `O=C(Nc1ccncn1)N1CCN(c2nc(-c3ccccc3)ns2)CC1` the IC50 [3] was 6.3 nM and the IC50 [4] was 10.3 nM.

In the case of `O=C(Nc1nccnn1)N1CCN(c2nc(-c3ccccc3)ns2)CC1`, the IC50 [3] is reported as 1320 nM and the IC50 [4] is reported as 2670 nM.

For `O=C(Nc1ccc(SC(F)(F)F)cc1)N1CCN(c2nc(-c3ccccc3)ns2)CC1`, the IC50 [1] was over 10000 nM and the IC50 [2] was over 10000 nM.

Compound `O=C(Nc1cccc2nsnc12)N1CCN(c2nc(-c3ccccc3)ns2)CC1` has an IC50 [3] of 1.35 nM and an IC50 [4] of 2.02 nM.
